Data set [1] has as its system MDA-MB-231. As to the kind of experiment: Antitumor activity against human MDA-MB-231 cells xenografted in iv dosed MF1 nude mouse administered for 5 consecutive days followed by 2 drug-free days repeated for 4 weeks relative to control. Format: functional, organism-based. In a few lines: (§1)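 MDA-MB-231 cells (5 × 10^6) implanted subcutaneously in flank of female MF1 nude mice (2−3 months, 20−25 g), passaged as ~1 mm3 tumor pieces; at ~0.06 cm3 (three weeks) split into groups of six. Agent in DMSO diluted in saline, tail-vein iv at 250 or 300 μg/kg/day, 5 days on/2 off for four weeks; untreated controls. Tumor volume (L×W×H×π/6) and body weight every 3−4 days.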
(In general: A xenograft is tissue or cells of one species grown in another, often human tumour cells in immunodeficient mice.)

Data set [2] in a line: Selectivity ratio of deltaTm for GC-rich FAM-GCGCAGATTTTCTGCGC-TAMRA DNA (unknown origin) to deltaTm for AT-rich FAM-TATAAGATTTTCTTATA-TAMRA DNA (unknown origin). In a few lines: (§2)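 Fam/Tamra-labelled hairpins, 400 nM in 50 mM potassium cacodylate pH 7.4, annealed at 85 °C for 5 min, cooled over 5 h, then mixed 1:1 with ligand diluted from DMSO stock; ligand 1 μM, 24 h incubation. Fluorescence (excitation 450−495, emission 515−545 nm) read every 0.5 °C from 30−100 °C; Tm from first-derivative maximum of smoothed curves, ΔTm versus blank.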

For data set [3], the system named is A549. As to the kind of experiment: Cytotoxicity against human A549 cells after 96 hrs by MTT assay. It is filed as functional, cell-based. The settings on record: A549, 96 h. Summed up: (§3)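 Adherent cells were grown at 37 °C in 5% CO2 in DMEM or MEM with 10% FBS, L-glutamine, nonessential amino acids and hydrocortisone, then seeded to 30–40% confluence. Compounds were dissolved in water at up to 100 μM, serially diluted tenfold and added for 96 h of continuous exposure. MTT absorbance was read at 570 nm, and IC50 was taken from dose–response analysis.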
A general note: Formazan colour is commonly taken as a measure of viable cells.

The subject of data set [4] is WI-38. As to the kind of experiment: Cytotoxicity against human WI38 cells after 96 hrs by MTT assay. It is filed as cell-based. The note with it: WI-38, 96 h. Summed up:
as §3

Data set [5] concerns MCF7. As to the kind of experiment: Cytotoxicity against human MCF7 cells after 96 hrs by MTT assay. Format: functional, cell-based. The settings on record: MCF7, 96 h. In a few lines: as §3
For data set [6], the system named is HeLa. As to the kind of experiment: Downregulation of NFAT in human HeLa cells at 10 nM after 4 hrs relative to control. It is filed as functional. In a few lines: (§4)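 Nuclear extracts from 1 × 10^7 HeLa cells treated 4 h, plus untreated controls; 10 μg nuclear protein per sample run on a 48-transcription-factor activation profiling plate array per kit instructions.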

Data set [7] relates to MIA PaCa-2. As to the kind of experiment: Inhibition of NFkappaB in human MIAPaCa2 cells xenografted in mouse assessed as downregulation of BCL2 by immunohistochemical staining relative to control. It is filed as cell-based. In a few lines:
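Sections of MIA PaCa-2 xenograft tumors from treated and untreated mice: peroxidase quenched with 0.3% H2O2/methanol 15 min, blocked in 3% goat serum/PBS 30 min, 2 μg/mL BCL2 antibody 1 h at room temperature, then HRP […] antibody 1 h; staining quantified against controls.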

Data set [8] can be described thus: Cytotoxicity against human primary CLL cells after 96 hrs by annexin V/propidium iodide staining-based FACS flow cytometric analysis. It is filed as functional, cell-based. In a few lines: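 Freshly isolated peripheral blood CLL cells at 1 × 10^6/mL were cultured in RPMI with penicillin, streptomycin and 10% FCS at 37 °C in 5% CO2. Serial dilutions of compound from DMSO stocks were added, with drug-free control cultures. Apoptosis was measured by annexin V/propidium iodide flow cytometry, in duplicate. LD50 came from sigmoidal curves of log concentration against percentage apoptosis.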
In general terms: A flow cytometer gives signals particle by particle.

For data set [9], the system named is HeLa. As to the kind of experiment: Downregulation of OCT4 in human HeLa cells at 10 nM after 4 hrs relative to control. It is filed as functional. In a few lines: as §4
Data set [10] deals with MDA-MB-231. As to the kind of experiment: Cytotoxicity against human MDA-MB-231 cells after 96 hrs by MTT assay. Format: functional, cell-based. The note with it: MDA-MB-231, 96 h. In a few lines: as §3
Data set [11] relates to MIA PaCa-2. As to the kind of experiment: Antitumor activity against human MIAPaCa2 cells xenografted in MF1 nude mouse at 300 ug/kg/day, iv administered for 5 consecutive days followed by 2 drug-free days repeated for 3 weeks relative to control. It is filed as functional, organism-based. Summed up:
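MIA PaCa-2 cells (5 × 10^6) implanted subcutaneously in flank of female MF1 nude mice (2−3 months, 20−25 g); at ~0.06 cm3, groups of six. DMSO stock diluted in saline, given by tail-vein injection at 300 μg/kg/day, five days on, two off, for three weeks; vehicle controls. Tumors measured every 3−4 days by ellipsoid formula; mice weighed for toxicity.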

Data set [12] concerns Mus musculus. As to the kind of experiment: Toxicity in MF1 nude mouse xenografted with human MDA-MB-231 cells at 250 to 300 ug/kg/day, iv. Format: organism-based. The settings on record: in vivo. In a few lines: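 Female MF1 nude mice (2–3 months old, 20–25 g) carried subcutaneous flank MDA-MB-231 xenografts. At about 0.06 cm3 the mice were split into groups of six: 250 or 300 μg/kg iv by tail vein, or untreated. Compound was dissolved in DMSO and diluted in saline, given daily for 5 days then 2 days off, over 4 weeks. Body weight and signs of toxicity (>20% weight loss) were checked every 3–4 days.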

The test system of data set [13] is Mus musculus. As to the kind of experiment: Toxicity in Swiss Webster mouse at 350 ug/kg/day, ip. It is filed as organism-based. The note with it: in vivo, 0.35 mg/kg.
Data set [14] concerns A2780. As to the kind of experiment: Cytotoxicity against human A2780 cells after 96 hrs by MTT assay. Format: functional, cell-based. The note with it: A2780, 96 h. In a few lines:
as §3

The subject of data set [15] is A-431. As to the kind of experiment: Cytotoxicity against human A431 cells after 96 hrs by MTT assay. The settings on record: A-431, 96 h. Format: functional, cell-based. Summed up: as §3
For data set [16], the system named is MDA-MB-231. As to the kind of experiment: Antitumor activity against human MDA-MB-231 cells xenografted in MF1 nude mouse at 300 ug/kg/day, iv administered for 5 consecutive days followed by 2 drug-free days repeated for 4 weeks measured up to 3 weeks after last dose. It is filed as functional, organism-based. Summed up:
as §1

Data set [17] is described as follows: Toxicity in ip dosed Swiss Webster mouse. The settings on record: in vivo. Format: organism-based.
Data set [18] can be described thus: Binding affinity to GC-rich FAM-GCGCAGATTTTCTGCGC-TAMRA DNA (unknown origin) assessed as change in melting temperature at 1 uM by FRET assay. In a few lines: as §2
For data set [19], the system named is HeLa. As to the kind of experiment: Inhibition of NFkappaB activity in human HeLa cells at 10 nM after 4 hrs relative to control. Format: cell-based. In a few lines: as §4
The nature of data set [20]: Binding affinity to AT-rich FAM-TATAAGATTTTCTTATA-TAMRA DNA (unknown origin) assessed as change in melting temperature at 1 uM by FRET assay. In a few lines:
as §2

For data set [21], the system named is HeLa. As to the kind of experiment: Downregulation of EGR in human HeLa cells at 10 nM after 4 hrs relative to control. It is filed as functional. In a few lines: as §4
The test system of data set [22] is CLL. As to the kind of experiment: Inhibition of NFkappaB-mediated IkappaBalpha phosphorylation in human primary CLL cells at 0.1 nM after 24 hrs by Western blotting analysis. It is filed as cell-based. Summed up:
(§5)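 Primary CLL cells exposed 24 h, washed in PBS and lysed in HEPES-based buffer with NaF, iodoacetamide, NP40, PMSF, orthovanadate, protease and phosphatase inhibitors; Western blots probed for phosphorylated IκBα and p65, actin as loading control.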

Data set [23] deals with HeLa. As to the kind of experiment: Downregulation of SMAD in human HeLa cells at 10 nM after 4 hrs relative to control. It is filed as functional. Summed up: as §4
For data set [24], the system named is CLL. As to the kind of experiment: Inhibition of NFkappaB-mediated p65 phosphorylation in human primary CLL cells at 0.1 nM after 24 hrs by Western blotting analysis. Format: cell-based. In a few lines: as §5
For data set [25], the system named is Mus musculus. As to the kind of experiment: Toxicity in Swiss Webster mouse assessed as weight loss at 400 ug/kg/day, ip. It is filed as organism-based. The note with it: in vivo, 0.4 mg/kg.

The results in this text go back to ChEMBL document CHEMBL2321778, “GC-targeted C8-linked pyrrolobenzodiazepine-biaryl conjugates with femtomolar in vitro cytotoxicity and in vivo antitumor activity in mouse models” (J Med Chem, 2013).

Active and inactive are the calls of the source. The rule behind the calls is not given here.

Consider `COC(=O)c1cc(-c2ccc(NC(=O)c3nc(NC(=O)CCCOc4cc5c(cc4OC)C(=O)N4CCC[C@H]4C=N5)cn3C)cc2)cn1C`, for which the Activity result in [1] was “Dose-dependent effect”; in [6] it was 30%; in data set [9] it was 30%; in data set [12], “Non-toxic”; in [13] it was “Non-toxic”; in data set [21], 30%. The same compound came in with an Activity in data set [23] of 30%. Further, the Ratio in [2] is 1.03. Moreover, the IC50 is 34 pM in data set [3]; 129000 pM in data set [4]; 0.02 pM in [5]; 170 pM in data set [8]; 0.18 pM in data set [10]; 21 pM in [14]. In addition, half-maximal inhibition in [15] (IC50) was put at 18 pM. In addition, the inhibition entry in data set [7], in data set [22] and in data set [24] was “Active” each time. Besides, the result in data set [11] and in data set [16] was Active. Besides, the MTD in data set [17] is 0.4 mg/kg/day. Also, the ΔTm in data set [18] was found to be 6.2 °C; in data set [20], 6 °C. The compound further yielded an inhibition in data set [19] of 50%.

As for `COC(=O)c1cc(-c2ccc(NC(=O)c3cc(NC(=O)CCCOc4cc5c(cc4OC)C(=O)N4CCC[C@H]4C=N5)cn3C)cc2)cn1C`, the Ratio in data set [2] turned out to be 0.28. Further, the IC50 came to 56 pM in data set [3]; 474000 pM in data set [4]; 0.02 pM in data set [5]; 98 pM in [8]; 0.065 pM in data set [10]; 13 pM in data set [14]. Further, the Activity result in data set [25] is listed as “Toxic”. The MTD in [17] was found to be 0.4 mg/kg/day. For the same compound, the ΔTm in data set [18] was 1.4 °C; in [20] it was 5 °C.

The term IC50 denotes the point on the concentration scale where inhibition reaches its midpoint. Read a high IC50 as weaker potency in that assay. As usually defined, the inhibition is the percentage by which the read-out fell short of the control. Broadly, the ΔTm is the shift of the melting midpoint relative to a reference.
